Activity calls are given as the source filed them. No cut-off for these calls is given here.
tested on: SMMC-7721; assay: Growth inhibition of human SMMC7721 cells after 48 hrs by MTT assay; type: functional, cell-based; details: SMMC-7721, 48 h
Summary of the method: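 SMMC7721 human hepatocellular carcinoma cells were kept in DMEM with 10% fetal calf serum at 37 °C and 5% CO2, and passaged twice weekly to stay in log growth. After 24 h at 7500 cells per well, compounds were added at various concentrations for 48 h, in triplicate. Viability was read as MTT formazan dissolved in DMSO, at 570 nm. IC50 determined; 10-hydroxycamptothecin served as positive control.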

SMILES | IC50
CC[C@@]1(O)C(=O)OCc2c1cc1n(c2=O)Cc2cc3cc(O)ccc3nc2-1 [HYDROXYCAMPTOTHECIN] | 140 nM
C[C@@H]1CC[C@@]2(OC1)O[C@H]1C[C@H]3[C@@H]4CCC5=C[C@@H](O[C@@H]6O[C@H](CO)[C@@H](O)[C@H](O[C@@H]7O[C@@H](C)[C@H](O)[C@@H](O)[C@H]7O)[C@H]6O[C@@H]6O[C@@H](C)[C@H](O)[C@@H](O)[C@H]6O)CC[C@]5(C)[C@H]4CC[C@]3(C)[C@@]1(O)[C@@H]2C | 4540 nM

tested on: Bel-7402; assay: Cytotoxicity against human Bel7402 cells at 10 uM after 48 hrs by MTT assay; type: functional; details: not given
Summary of the method: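 Bel-7402 human hepatocellular carcinoma cells were grown in DMEM with 10% fetal calf serum at 37 °C under 5% CO2 and subcultured twice weekly. Cells were seeded at 7500 per well and, after 24 h, compound was added at 10 µM. After 48 h exposure in triplicate, MTT was added, formazan was dissolved in DMSO and absorbance was read at 570 nm. The value is % inhibition.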

SMILES | Activity
C[C@@H]1O[C@@H](O[C@H]2[C@H](O[C@H]3CC[C@@]4(C)C(=CC[C@@H]5[C@@H]4CC[C@@]4(C)[C@H]5C[C@@H]5O[C@]6(CC[C@](C)(O)CO6)[C@@H](C)[C@@]54O)C3)O[C@H](CO)[C@@H](O)[C@@H]2O[C@@H]2O[C@@H](C)[C@H](O)[C@@H](O)[C@H]2O)[C@H](O)[C@H](O)[C@H]1O | inactive
C/C(C(=O)CC[C@@H](C)CO)=C1/C(=O)C[C@H]2[C@@H]3CCC4=C[C@@H](O[C@@H]5O[C@H](CO)[C@@H](O)[C@H](O[C@@H]6O[C@@H](C)[C@H](O)[C@@H](O)[C@H]6O)[C@H]5O[C@@H]5O[C@@H](C)[C@H](O)[C@@H](O)[C@H]5O)CC[C@]4(C)[C@H]3CC[C@]12C | inactive
C[C@@H]1[C@@]2(CC[C@](C)(O)CO2)O[C@H]2C[C@H]3[C@@H]4CCC5=CC(=O)CC[C@]5(C)[C@H]4CC[C@]3(C)[C@]21O | inactive
C[C@@H]1[C@@]2(CC[C@@](C)(CO)O2)O[C@H]2C[C@H]3[C@@H]4C=CC5=CC(=O)CC[C@]5(C)[C@H]4CC[C@]3(C)[C@]21O | inactive
C[C@@H]1[C@@]2(CC[C@@](C)(CO)O2)O[C@H]2C[C@H]3[C@@H]4CCC5=CC(=O)CC[C@]5(C)[C@H]4CC[C@]3(C)[C@]21O | inactive
C[C@@H]1O[C@@H](O[C@@H]2[C@@H](O)[C@H](O[C@H]3CC[C@@]4(C)C(=CC[C@@H]5[C@@H]4CC[C@@]4(C)[C@H]5C[C@@H]5O[C@]6(CC[C@](C)(O)CO6)[C@@H](C)[C@@]54O)C3)O[C@H](CO)[C@H]2O)[C@H](O)[C@H](O)[C@H]1O | inactive
C[C@@H]1CC[C@@]2(OC1)O[C@H]1C[C@H]3[C@@H]4CCC5=C[C@@H](O[C@@H]6O[C@H](CO)[C@@H](O)[C@H](O[C@@H]7O[C@@H](C)[C@H](O)[C@@H](O)[C@H]7O)[C@H]6O[C@@H]6O[C@@H](C)[C@H](O)[C@@H](O)[C@H]6O)CC[C@]5(C)[C@H]4CC[C@]3(C)[C@@]1(O)[C@@H]2C | 99.1%
C[C@@H]1CC[C@@]2(OC1)O[C@H]1C[C@H]3[C@@H]4CCC5=CC(=O)CC[C@]5(C)[C@H]4CC[C@]3(C)[C@@]1(O)[C@@H]2C | inactive
